Our source for the EC50 and IC50 values is ChEMBL document CHEMBL1153324, “Potent inhibitors of Huntingtin protein aggregation in a cell-based assay” (Bioorg Med Chem Lett, 2009).

T1 sequence (P42858 whole entry): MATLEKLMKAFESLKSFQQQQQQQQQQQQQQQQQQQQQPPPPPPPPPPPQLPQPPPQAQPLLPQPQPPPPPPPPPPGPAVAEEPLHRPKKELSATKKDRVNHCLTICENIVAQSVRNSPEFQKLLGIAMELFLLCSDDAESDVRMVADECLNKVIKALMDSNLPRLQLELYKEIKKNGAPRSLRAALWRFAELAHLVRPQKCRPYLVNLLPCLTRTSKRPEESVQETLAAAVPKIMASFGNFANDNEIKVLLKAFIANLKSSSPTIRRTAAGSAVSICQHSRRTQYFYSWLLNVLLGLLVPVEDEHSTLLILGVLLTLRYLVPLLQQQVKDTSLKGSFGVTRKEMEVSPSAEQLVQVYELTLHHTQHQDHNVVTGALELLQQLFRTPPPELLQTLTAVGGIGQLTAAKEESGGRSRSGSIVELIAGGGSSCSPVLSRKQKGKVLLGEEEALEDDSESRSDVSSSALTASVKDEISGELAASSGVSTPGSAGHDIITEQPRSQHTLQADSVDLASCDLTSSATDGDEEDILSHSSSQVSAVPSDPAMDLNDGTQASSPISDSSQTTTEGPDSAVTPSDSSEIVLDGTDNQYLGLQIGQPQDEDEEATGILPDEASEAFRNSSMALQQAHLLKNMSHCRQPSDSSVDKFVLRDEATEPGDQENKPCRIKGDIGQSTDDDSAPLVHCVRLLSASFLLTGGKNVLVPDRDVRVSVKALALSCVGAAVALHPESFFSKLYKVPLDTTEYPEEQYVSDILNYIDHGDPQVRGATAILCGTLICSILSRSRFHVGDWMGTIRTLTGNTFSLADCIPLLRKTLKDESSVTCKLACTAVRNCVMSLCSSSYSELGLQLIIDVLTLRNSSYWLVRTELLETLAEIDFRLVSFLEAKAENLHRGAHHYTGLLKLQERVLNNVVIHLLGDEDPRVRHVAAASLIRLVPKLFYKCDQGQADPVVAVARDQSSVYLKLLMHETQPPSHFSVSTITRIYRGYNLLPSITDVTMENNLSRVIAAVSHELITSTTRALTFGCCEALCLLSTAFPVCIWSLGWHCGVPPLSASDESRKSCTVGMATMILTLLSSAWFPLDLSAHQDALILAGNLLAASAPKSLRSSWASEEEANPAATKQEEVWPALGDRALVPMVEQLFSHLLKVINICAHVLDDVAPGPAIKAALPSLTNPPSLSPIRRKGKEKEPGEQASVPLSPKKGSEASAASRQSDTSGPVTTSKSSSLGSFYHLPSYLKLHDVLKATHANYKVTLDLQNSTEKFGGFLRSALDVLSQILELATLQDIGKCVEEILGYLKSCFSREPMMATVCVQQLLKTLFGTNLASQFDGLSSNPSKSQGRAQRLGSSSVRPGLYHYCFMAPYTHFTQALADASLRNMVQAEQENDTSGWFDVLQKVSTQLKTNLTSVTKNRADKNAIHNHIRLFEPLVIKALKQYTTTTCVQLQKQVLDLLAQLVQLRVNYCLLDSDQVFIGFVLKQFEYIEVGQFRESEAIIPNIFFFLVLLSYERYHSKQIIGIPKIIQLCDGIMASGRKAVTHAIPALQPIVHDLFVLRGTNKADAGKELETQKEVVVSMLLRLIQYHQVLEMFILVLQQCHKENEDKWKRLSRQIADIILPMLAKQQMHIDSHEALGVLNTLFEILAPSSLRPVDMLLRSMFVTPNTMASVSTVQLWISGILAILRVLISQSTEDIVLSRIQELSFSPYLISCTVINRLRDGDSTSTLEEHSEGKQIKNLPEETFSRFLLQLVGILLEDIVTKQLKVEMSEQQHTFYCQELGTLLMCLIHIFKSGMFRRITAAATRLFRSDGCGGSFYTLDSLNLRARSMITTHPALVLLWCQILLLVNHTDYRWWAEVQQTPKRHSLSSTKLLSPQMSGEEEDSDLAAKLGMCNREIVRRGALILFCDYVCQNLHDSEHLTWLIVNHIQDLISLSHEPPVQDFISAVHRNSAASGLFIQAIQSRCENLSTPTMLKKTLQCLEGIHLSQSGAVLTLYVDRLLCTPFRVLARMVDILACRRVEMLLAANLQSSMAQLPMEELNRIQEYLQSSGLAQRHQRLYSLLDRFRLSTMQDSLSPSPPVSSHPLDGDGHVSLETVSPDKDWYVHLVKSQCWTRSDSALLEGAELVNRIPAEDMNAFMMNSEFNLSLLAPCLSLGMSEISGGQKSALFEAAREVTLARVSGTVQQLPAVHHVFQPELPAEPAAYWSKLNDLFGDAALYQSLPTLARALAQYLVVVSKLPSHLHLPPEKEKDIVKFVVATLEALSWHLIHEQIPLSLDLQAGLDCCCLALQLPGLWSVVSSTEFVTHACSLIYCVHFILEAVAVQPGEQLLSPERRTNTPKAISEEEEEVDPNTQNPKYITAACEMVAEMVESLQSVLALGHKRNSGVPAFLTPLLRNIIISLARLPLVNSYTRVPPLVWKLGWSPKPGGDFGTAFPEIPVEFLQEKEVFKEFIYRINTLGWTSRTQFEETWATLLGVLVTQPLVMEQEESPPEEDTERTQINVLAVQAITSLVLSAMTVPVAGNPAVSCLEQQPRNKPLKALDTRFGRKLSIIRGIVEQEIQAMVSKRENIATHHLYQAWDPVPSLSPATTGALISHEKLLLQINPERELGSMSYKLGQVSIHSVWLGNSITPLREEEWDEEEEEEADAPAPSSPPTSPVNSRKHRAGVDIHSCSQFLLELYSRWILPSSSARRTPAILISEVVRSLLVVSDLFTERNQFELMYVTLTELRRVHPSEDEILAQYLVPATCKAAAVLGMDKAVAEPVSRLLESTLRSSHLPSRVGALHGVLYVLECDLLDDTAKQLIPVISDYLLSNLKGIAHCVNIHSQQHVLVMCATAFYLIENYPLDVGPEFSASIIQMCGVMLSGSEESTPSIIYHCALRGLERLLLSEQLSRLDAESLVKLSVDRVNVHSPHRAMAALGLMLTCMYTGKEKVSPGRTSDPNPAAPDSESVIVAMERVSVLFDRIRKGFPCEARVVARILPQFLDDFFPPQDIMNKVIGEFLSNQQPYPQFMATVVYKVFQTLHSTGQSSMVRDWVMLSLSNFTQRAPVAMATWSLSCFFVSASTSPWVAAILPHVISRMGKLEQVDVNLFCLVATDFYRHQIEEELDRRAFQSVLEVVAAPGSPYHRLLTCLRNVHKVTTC

The first assay addresses T1, Huntingtin (Homo sapiens, UniProt P42858). Description: Inhibition of Huntingtin protein aggregation by yeast based assay.
Conditions: not given; call rule not given here
In general, EC50 refers to the concentration at which the effect is half-maximal. A higher EC50 goes with a less potent agent. For the molecule `CCCNc1ncnc2ccc(Br)cc12`, the EC50 was 50 µM.
On to `C=CCNc1ncnc2ccc(Br)cc12`, for which the half-maximal effective concentration (EC50) is 50 µM.
With `Brc1ccc2ncnc(NCc3ccccc3)c2c1`, a half-maximal response (EC50) required 50 µM.

Another assay deals with T1, Huntingtin. The assay is described as follows: Inhibition of Huntingtin protein aggregation by cell based assay.
Conditions: not given
The gist of the method: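 Stable transfectants express mutant huntingtin fused to mCFP from a tet-regulatable gene. Cells are seeded in 96-well format and treated with compound for 72 h. Controls are 2 μg/mL doxycycline and 0.1% DMSO (no dox). Aggregation is scored as the presence and magnitude of fluorescent intracellular inclusions (% cells with aggregates, aggregates per cell), and an IC50 is derived.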
One may read the IC50 as the concentration that gives 50% inhibition. Consider `Clc1ccc(CCNc2ncnc3ccc(Br)cc23)cc1`, for which the concentration for half-maximal inhibition (IC50) result was “Not Active”.
In the case of `Fc1ccc2ncnc(NCCc3ccc(Cl)cc3)c2c1`, the half-inhibitory concentration (IC50) entry is listed as “Not Active”.
The same measure, in the same setting: next, `Clc1ccc2ncnc(NCCc3ccc(Oc4ccccc4)cc3)c2c1`: “Not Active”.
`Clc1ccc2ncnc(NCCc3ccc(OC4CCCC4)cc3)c2c1`: the IC50 entry is listed as “Not Active”.
Still for that read-out and setting: to `Brc1ccc2ncnc(N3CCN(Cc4ccc5c(c4)OCO5)CC3)c2c1` belongs “Not Active”; to `Clc1ccc2ncnc(NCCc3ccc(OCc4ccccc4)cc3)c2c1`, “Not Active”; to `Nc1ccc2ncnc(NCCc3ccc(Oc4ccccc4)cc3)c2c1`, “Not Active”.

The same assay, now with this note: read-out: IC50.
Regarding `Clc1ccc(CCNc2ncnc3ccc(Cl)cc23)cc1`, the concentration for half-maximal inhibition (IC50) turned out to be 3.44 µM.
The same measure, in the same setting: next, `Clc1ccc(CCNc2ncnc3ccccc23)cc1`: 10.5 µM; `Fc1ccc2ncnc(N3CCN(Cc4ccc5c(c4)OCO5)CC3)c2c1`: greater than 10 µM.
On the same count and under the same terms, to `CCN1CCN(c2ncnc3ccc(F)cc23)CC1` belongs 5.26 µM.
The same measure, in the same setting: next, `CCN1CCN(c2ncnc3ccc(Cl)cc23)CC1`: 3.63 µM; `CCCNc1ncnc2ccc(Br)cc12`: 8.13 µM; `CCN1CCN(c2ncnc3ccccc23)CC1`: greater than 10 µM.
In the case of `CN1CCN(c2ncnc3ccc(F)cc23)CC1`, the half-inhibitory concentration (IC50) is greater than 10 µM.
On the same count and under the same terms, next, `Oc1ccc(CCNc2ncnc3ccc(Cl)cc23)cc1`: 0.71 µM; `CN1CCN(c2ncnc3ccc(Cl)cc23)CC1`: greater than 10 µM; `Clc1ccc2ncnc(N3CCN(Cc4ccc5c(c4)OCO5)CC3)c2c1`: 1.07 µM.
Same read-out and setting: to `Oc1ccc(CCNc2ncnc3ccc(F)cc23)cc1` belongs 6.38 µM; to `c1ccc2c(N3CCN(Cc4ccc5c(c4)OCO5)CC3)ncnc2c1`, greater than 10 µM.
As for `Oc1ccc(CCNc2ncnc3ccccc23)cc1`, the IC50 is greater than 15.8 µM.
Still for that read-out and setting: next, `CCOC(=O)COc1ccc(CCNc2ncnc3ccc(Cl)cc23)cc1`: 4.48 µM; `C=CCNc1ncnc2ccc(Br)cc12`: 5.36 µM.
Still for that read-out and setting: next, `Brc1ccc2ncnc(NCc3ccccc3)c2c1`: 6.13 µM; `CCN1CCN(c2ncnc3ccc(Br)cc23)CC1`: 2.21 µM; `CN1CCN(c2ncnc3ccc(Br)cc23)CC1`: 1.31 µM.
Still for that read-out and setting: to `Oc1ccc(CCNc2ncnc3ccc(Br)cc23)cc1` belongs 1.11 µM; to `CN1CCN(c2ncnc3ccccc23)CC1`, greater than 10 µM; to `Brc1ccc2ncnc(N3CCNCC3)c2c1`, 2.74 µM.
